Experimental data reported in ChEMBL document CHEMBL4004832, “Synthesis, surfactant properties and antimicrobial activities of methyl glycopyranoside ethers” (2017).
≈ marks a conversion by molar mass, not a printed value. Blank lines part the entries; values can stand above or below the compound they belong to.

Legend:
Pseudomonas aeruginosa = experiment: Antibacterial activity against Pseudomonas aeruginosa ATCC 27853 after 18 hrs by broth microdilution assay; format: functional; conditions: ATCC 27853, 18 h
Staphylococcus aureus [1] = experiment: Antibacterial activity against Staphylococcus aureus ATCC 29213 after 18 hrs by broth microdilution assay; format: functional; conditions: ATCC 29213, 18 h
Procedure, shortened: (§1)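 Broth MIC testing on Gram-positive strains followed CLSI M100-S17 recommendations. […] Values are in mmol/L. Amoxicillin was the control for Listeria and Enterococcus strains and oxacillin for S. aureus strains.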

Enterococcus faecalis [2] = experiment: Antibacterial activity against Enterococcus faecalis ATCC 29212 after 18 hrs by broth microdilution assay; format: functional; conditions: ATCC 29212, 18 h; procedure, shortened: as §1
[3] = Surfactant property of the compound in water assessed as critical micelle concentration or minimal hydrotropic concentration by platinum rod based tensiometric method
Procedure, shortened: (§2)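 Surface tension of aqueous solutions was measured by a rod method based on the Wilhelmy plate. Water was progressively concentrated with a stock surfactant solution at constant volume. At each concentration, readings continued until stable (SD of the last 5 values 0.2 mN/m). MHC or CMC and the plateau γsat were taken from the tension vs concentration curves.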

Listeria monocytogenes [4] = experiment: Antibacterial activity against Listeria monocytogenes CIP 103575 after 18 hrs by broth microdilution assay; format: functional; conditions: CIP 103575, 18 h; procedure, shortened: as §1
Escherichia coli = experiment: Antibacterial activity against Escherichia coli ATCC 8739 after 18 hrs by broth microdilution assay; format: functional; conditions: ATCC 8739, 18 h
Enterococcus faecium [5] = experiment: Antibacterial activity against Enterococcus faecium isolate 015205731401 after 18 hrs by broth microdilution assay; format: functional; conditions: isolate 015205731401, 18 h; procedure, shortened: as §1
Enterococcus faecium [6] = experiment: Antibacterial activity against […] Enterococcus faecium isolate 0151850763 after 18 hrs by broth microdilution assay; format: functional; conditions: isolate 0151850763, 18 h
Procedure, shortened: (§3)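 Enterococcus faecium strains (reference, clinical isolates, VanA isolate) tested by MIC following CLSI recommendations (M100-S17), with amoxicillin as control. […] Values are expressed in mmol/L.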

Staphylococcus aureus [7] = experiment: Antibacterial activity against methicillin-resistant Staphylococcus aureus isolate HT 2004-0012 after 18 hrs by broth microdilution assay; format: functional; conditions: isolate HT 2004-0012, 18 h
Procedure, shortened: (§4)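 Staphylococcus aureus reference strains and methicillin- and daptomycin-resistant isolates tested by MIC according to CLSI guidance (M100-S17), with oxacillin as control. The endpoint is the lowest concentration with no growth in all replicates versus a negative control at 18 h. Values are reported in mmol/L.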

Staphylococcus aureus [8] = experiment: Antibacterial activity against daptomycin-resistant Staphylococcus aureus isolate ST 2015-0989 after 18 hrs by broth microdilution assay; format: functional; conditions: isolate ST 2015-0989, 18 h; procedure, shortened: as §4
Staphylococcus aureus [9] = experiment: Antibacterial activity against methicillin-resistant Staphylococcus aureus LAC USA300 after 18 hrs by broth microdilution assay; format: functional; procedure, shortened: as §4
Staphylococcus aureus [10] = experiment: Antibacterial activity against methicillin-resistant Staphylococcus aureus isolate HT 2006-1004 after 18 hrs by broth microdilution assay; format: functional; conditions: isolate HT 2006-1004, 18 h; procedure, shortened: as §4
Staphylococcus aureus [11] = experiment: Antibacterial activity against methicillin-resistant Staphylococcus aureus isolate HT 2002-0417 after 18 hrs by broth microdilution assay; format: functional; conditions: isolate HT 2002-0417, 18 h; procedure, shortened: as §4
Staphylococcus aureus [12] = experiment: Antibacterial activity against daptomycin-resistant Staphylococcus aureus isolate ST 2015-0188 after 18 hrs by broth microdilution assay; format: functional; conditions: isolate ST 2015-0188, 18 h; procedure, shortened: as §4
Staphylococcus aureus [13] = experiment: Antibacterial activity against methicillin-resistant Staphylococcus aureus Mu3 after 18 hrs by broth microdilution assay; format: functional; conditions: Mu3, 18 h; procedure, shortened: as §4
Enterococcus faecium [14] = experiment: Antibacterial activity against Enterococcus faecium isolate 015205261801 after 18 hrs by broth microdilution assay; format: functional; conditions: isolate 015205261801, 18 h; procedure, shortened: as §3
Staphylococcus aureus [15] = experiment: Antibacterial activity against daptomycin-resistant Staphylococcus aureus isolate ST 2014-1288 after 18 hrs by broth microdilution assay; format: functional; conditions: isolate ST 2014-1288, 18 h; procedure, shortened: as §4
Staphylococcus aureus [16] = experiment: Antibacterial activity against methicillin-resistant Staphylococcus aureus isolate LY 1999-0053 after 18 hrs by broth microdilution assay; format: functional; conditions: isolate LY 1999-0053, 18 h; procedure, shortened: as §4
Listeria monocytogenes [17] = experiment: Antibacterial activity against Listeria monocytogenes isolate 015170199001 after 18 hrs by broth microdilution assay; format: functional; conditions: isolate 015170199001, 18 h; procedure, shortened: as §1
Enterococcus faecium [18] = experiment: Antibacterial activity against Enterococcus faecium CIP 103510 after 18 hrs by broth microdilution assay; format: functional; conditions: CIP 103510, 18 h; procedure, shortened: as §3
Listeria monocytogenes [19] = experiment: Antibacterial activity against Listeria monocytogenes isolate 015189074801 after 18 hrs by broth microdilution assay; format: functional; conditions: isolate 015189074801, 18 h; procedure, shortened: as §1
Enterococcus faecalis [20] = experiment: Antibacterial activity against Enterococcus faecalis isolate 015206179901 after 18 hrs by broth microdilution assay; format: functional; conditions: isolate 015206179901, 18 h; procedure, shortened: as §1
Listeria monocytogenes [21] = experiment: Antibacterial activity against Listeria monocytogenes isolate 015181840701 after 18 hrs by broth microdilution assay; format: functional; conditions: isolate 015181840701, 18 h; procedure, shortened: as §1
Staphylococcus aureus [22] = experiment: Antibacterial activity against Staphylococcus aureus ATCC 25923 after 18 hrs by broth microdilution assay; format: functional; conditions: ATCC 25923, 18 h; procedure, shortened: as §4
[23] = Surfactant property of the compound in aqueous solution assessed as critical micelle concentration or minimal hydrotropic concentration; procedure, shortened: as §2

MIC (Pseudomonas aeruginosa): > 4000 µM
MIC (Staphylococcus aureus [1]): > 4000 µM
MIC (Enterococcus faecalis [2]): > 4000 µM
MIC (Listeria monocytogenes [4]): 2000 µM (≈ 609 µg/mL)
MIC (Escherichia coli): > 4000 µM
SMILES: CCCCCCC[C@@H]1OC[C@H]2O[C@H](OC)[C@H](O)[C@@H](O)[C@@H]2O1
CMC [3]: 2.5 mmol/L

SMILES: CCCCCCCCCCCCO[C@H]1[C@H](OC)O[C@@H](C)[C@H](O)[C@H]1O
MIC (Enterococcus faecium [5]): 20 µM (≈ 6.93 µg/mL)
MIC (Enterococcus faecium [6]): 50 µM (≈ 17.3 µg/mL)
MIC (Staphylococcus aureus [7]): 50 µM (≈ 17.3 µg/mL)
MIC (Staphylococcus aureus [8]): 180 µM (≈ 62.4 µg/mL)
MIC (Staphylococcus aureus [9]): 90 µM (≈ 31.2 µg/mL)
MIC (Staphylococcus aureus [1]): 50 µM (≈ 17.3 µg/mL)
MIC (Staphylococcus aureus [10]): 90 µM (≈ 31.2 µg/mL)
MIC (Enterococcus faecalis [2]): 50 µM (≈ 17.3 µg/mL)
MIC (Staphylococcus aureus [11]): 90 µM (≈ 31.2 µg/mL)
MIC (Staphylococcus aureus [12]): 180 µM (≈ 62.4 µg/mL)
MIC (Staphylococcus aureus [13]): 180 µM (≈ 62.4 µg/mL)
MIC (Enterococcus faecium [14]): 50 µM (≈ 17.3 µg/mL)
MIC (Listeria monocytogenes [4]): 90 µM (≈ 31.2 µg/mL)
MIC (Staphylococcus aureus [15]): 90 µM (≈ 31.2 µg/mL)
MIC (Staphylococcus aureus [16]): 90 µM (≈ 31.2 µg/mL)
MIC (Listeria monocytogenes [17]): 90 µM (≈ 31.2 µg/mL)
MIC (Enterococcus faecium [18]): 50 µM (≈ 17.3 µg/mL)
MIC (Listeria monocytogenes [19]): 90 µM (≈ 31.2 µg/mL)
MIC (Enterococcus faecalis [20]): 50 µM (≈ 17.3 µg/mL)
MIC (Listeria monocytogenes [21]): 90 µM (≈ 31.2 µg/mL)
MIC (Staphylococcus aureus [22]): 90 µM (≈ 31.2 µg/mL)

SMILES: CCCCCCCCCCC[C@@H]1OC[C@H]2O[C@H](OC)[C@H](O)[C@@H](O)[C@@H]2O1
CMC [3]: > 0.06 mmol/L

MIC (Pseudomonas aeruginosa): > 4000 µM
MIC (Staphylococcus aureus [1]): > 4000 µM
MIC (Enterococcus faecalis [2]): > 4000 µM
MIC (Listeria monocytogenes [4]): > 4000 µM
MIC (Escherichia coli): > 4000 µM
SMILES: CCCC[C@@H]1OC[C@H]2O[C@H](OC)[C@H](O)[C@@H](O)[C@@H]2O1
CMC [3]: 82 mmol/L

SMILES: CCCCCCCCCCCCOC[C@H]1O[C@H](OC)[C@H](O)[C@@H](O)[C@H]1O
MIC (Enterococcus faecium [5]): 90 µM (≈ 32.6 µg/mL)
MIC (Enterococcus faecium [6]): 350 µM (≈ 127 µg/mL)
MIC (Staphylococcus aureus [7]): > 710 µM
MIC (Staphylococcus aureus [8]): > 710 µM
MIC (Staphylococcus aureus [9]): > 710 µM
MIC (Staphylococcus aureus [1]): > 710 µM
MIC (Staphylococcus aureus [10]): > 710 µM
MIC (Enterococcus faecalis [2]): 180 µM (≈ 65.3 µg/mL)
MIC (Staphylococcus aureus [11]): > 710 µM
MIC (Staphylococcus aureus [12]): > 710 µM
MIC (Staphylococcus aureus [13]): > 710 µM
CMC [3]: 0.47 mmol/L
MIC (Enterococcus faecium [14]): 20 µM (≈ 7.25 µg/mL)
MIC (Listeria monocytogenes [4]): 180 µM (≈ 65.3 µg/mL)
MIC (Staphylococcus aureus [15]): > 710 µM
MIC (Staphylococcus aureus [16]): > 710 µM
MIC (Listeria monocytogenes [17]): 180 µM (≈ 65.3 µg/mL)
MIC (Enterococcus faecium [18]): > 710 µM
MIC (Listeria monocytogenes [19]): 180 µM (≈ 65.3 µg/mL)
MIC (Enterococcus faecalis [20]): 180 µM (≈ 65.3 µg/mL)
MIC (Listeria monocytogenes [21]): 180 µM (≈ 65.3 µg/mL)
MIC (Staphylococcus aureus [22]): > 710 µM

SMILES: CCCCCCCCCCCCO[C@@H]1O[C@H](CO)[C@@H](O)[C@H](O)[C@H]1O
CMC [23]: 0.19 mmol/L

MIC (Pseudomonas aeruginosa): > 4000 µM
MIC (Staphylococcus aureus [1]): > 4000 µM
MIC (Enterococcus faecalis [2]): > 4000 µM
MIC (Listeria monocytogenes [4]): > 4000 µM
MIC (Escherichia coli): > 4000 µM
SMILES: CCCCCCOC[C@H]1O[C@H](OC)[C@H](O)[C@@H](O)[C@@H]1O
CMC [3]: 13.4 mmol/L

MIC (Pseudomonas aeruginosa): > 4000 µM
MIC (Staphylococcus aureus [1]): > 4000 µM
MIC (Enterococcus faecalis [2]): > 4000 µM
MIC (Listeria monocytogenes [4]): > 4000 µM
MIC (Escherichia coli): > 4000 µM
SMILES: CCCCCOC[C@H]1O[C@H](OC)[C@H](O)[C@@H](O)[C@@H]1O
CMC [3]: 35 mmol/L

SMILES: CCCCCCCCCCCC(=O)OC[C@H]1O[C@H](O[C@]2(CO)O[C@H](CO)[C@@H](O)[C@@H]2O)[C@H](O)[C@@H](O)[C@@H]1O
CMC [23]: 0.25 mmol/L

MIC (Pseudomonas aeruginosa): > 4000 µM
MIC (Staphylococcus aureus [1]): > 4000 µM
MIC (Enterococcus faecalis [2]): > 4000 µM
MIC (Listeria monocytogenes [4]): > 4000 µM
MIC (Escherichia coli): > 4000 µM
SMILES: CCCCC[C@@H]1OC[C@H]2O[C@H](OC)[C@H](O)[C@@H](O)[C@@H]2O1
CMC [3]: 6.5 mmol/L

SMILES: CCCCCCCCCCCCO[C@H]1O[C@H](CO)C(O[C@H]2O[C@H](CO)[C@@H](O)[C@H](O)[C@H]2O)[C@H](O)[C@H]1O (single isomer, unassigned)
CMC [23]: 0.15 mmol/L

SMILES: Cc1onc(-c2ccccc2)c1C(=O)N[C@@H]1C(=O)N2[C@@H]1SC(C)(C)[C@@H]2C(=O)O [OXACILLIN]
MIC (Staphylococcus aureus [7]): 80 µM (≈ 32.1 µg/mL)
MIC (Staphylococcus aureus [8]): 320 µM (≈ 128 µg/mL)
MIC (Staphylococcus aureus [9]): 160 µM (≈ 64.2 µg/mL)
MIC (Staphylococcus aureus [1]): 1 µM (≈ 0.401 µg/mL)
MIC (Staphylococcus aureus [10]): 320 µM (≈ 128 µg/mL)
MIC (Staphylococcus aureus [11]): 160 µM (≈ 64.2 µg/mL)
MIC (Staphylococcus aureus [12]): 160 µM (≈ 64.2 µg/mL)
MIC (Staphylococcus aureus [13]): 640 µM (≈ 257 µg/mL)
MIC (Staphylococcus aureus [15]): 160 µM (≈ 64.2 µg/mL)
MIC (Staphylococcus aureus [16]): 160 µM (≈ 64.2 µg/mL)
MIC (Staphylococcus aureus [22]): 50 µM (≈ 20.1 µg/mL)
